Measured values: ChEMBL document CHEMBL2429801, “3-Ylidenephthalides as a new class of transient receptor potential channel TRPA1 and TRPM8 modulators” (Bioorg Med Chem Lett, 2013)

Key:
[1] = molecular target: T1, Transient receptor potential cation channel subfamily M member 8 (Rattus norvegicus, UniProt Q8R455); assay: Antagonist activity at rat recombinant TRPM8 overexpressed in HEK293 cells assessed as inhibition of icilin-induced intracellular calcium influx preincubated for 5 mins followed by icilin challenge by Fluo-4-AM dye-based spectrofluorimetric analysis; assay type: cell-based
[2] = molecular target: T1, Transient receptor potential cation channel subfamily M member 8; assay: Antagonist activity at rat recombinant TRPM8 overexpressed in HEK293 cells assessed as inhibition of menthol-induced intracellular calcium influx preincubated for 5 mins followed by menthol challenge by Fluo-4-AM dye-based spectrofluorimetric analysis; assay type: cell-based
[3] = molecular target: T2, Transient receptor potential cation channel subfamily A member 1 (Rattus norvegicus, UniProt Q6RI86); assay: Antagonist activity at rat recombinant TRPA1 overexpressed in HEK293 cells assessed as inhibition of allyl isothiocyanate-induced intracellular calcium influx preincubated for 5 mins followed by allyl isothiocyanate challenge by Fluo-4-AM dye-based spectrofluorimetric analysis; assay type: cell-based
In short: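 Test compounds were preincubated for 5 min in the cuvette with Fluo-4-loaded rat TRPA1-HEK293 cells in Tyrode's buffer, followed by 100 µM AITC challenge.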

[4] = molecular target: Transient receptor potential cation channel subfamily M member 8 (Rattus norvegicus) (UniProt Q8R455); assay: Agonist activity at rat recombinant TRPM8 overexpressed in HEK293 cells assessed as induction of intracellular calcium influx by Fluo-4-AM dye-based spectrofluorimetric analysis relative to ionomycin; assay type: cell-based; parameters: concentration or dose not given beside the values
[5] = molecular target: Transient receptor potential cation channel subfamily A member 1 (Rattus norvegicus) (UniProt Q6RI86); assay: Agonist activity at rat recombinant TRPA1 overexpressed in HEK293 cells assessed as induction of intracellular calcium influx by Fluo-4-AM dye-based spectrofluorimetric analysis relative to allyl isothiocyanate; assay type: cell-based
[6] = molecular target: T2, Transient receptor potential cation channel subfamily A member 1; assay: Agonist activity at rat recombinant TRPA1 overexpressed in HEK293 cells assessed as induction of intracellular calcium influx by Fluo-4-AM dye-based spectrofluorimetric analysis; assay type: cell-based
[7] = molecular target: T3, Transient receptor potential cation channel subfamily A member 1 (Homo sapiens, UniProt O75762); assay: Agonist activity at TRPA1 (unknown origin)
[8] = molecular target: T1, Transient receptor potential cation channel subfamily M member 8; assay: Agonist activity at rat recombinant TRPM8 overexpressed in HEK293 cells assessed as induction of intracellular calcium influx by Fluo-4-AM dye-based spectrofluorimetric analysis; assay type: cell-based
[9] = molecular target: T3, Transient receptor potential cation channel subfamily A member 1; assay: Antagonist activity at TRPA1 (unknown origin) assessed as inhibition of mustard oil-activated […]
In short: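 Rat TRPA1 stably expressed in HEK293 cells grown in EMEM with 10% FBS. Cells were loaded with Fluo-4-AM (4 µM) for 1 h at room temperature, then suspended in Tyrode's buffer pH 7.4. Compound was added 5 min before 100 µM allyl isothiocyanate. Ca2+ fluorescence (ex 488/em 516 nm) was read at 25 °C, with the agonist-alone response set as 100%.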

Transient receptor potential cation channel subfamily M member 8 (Rattus norvegicus), sequence (Q8R455 whole entry, looked up): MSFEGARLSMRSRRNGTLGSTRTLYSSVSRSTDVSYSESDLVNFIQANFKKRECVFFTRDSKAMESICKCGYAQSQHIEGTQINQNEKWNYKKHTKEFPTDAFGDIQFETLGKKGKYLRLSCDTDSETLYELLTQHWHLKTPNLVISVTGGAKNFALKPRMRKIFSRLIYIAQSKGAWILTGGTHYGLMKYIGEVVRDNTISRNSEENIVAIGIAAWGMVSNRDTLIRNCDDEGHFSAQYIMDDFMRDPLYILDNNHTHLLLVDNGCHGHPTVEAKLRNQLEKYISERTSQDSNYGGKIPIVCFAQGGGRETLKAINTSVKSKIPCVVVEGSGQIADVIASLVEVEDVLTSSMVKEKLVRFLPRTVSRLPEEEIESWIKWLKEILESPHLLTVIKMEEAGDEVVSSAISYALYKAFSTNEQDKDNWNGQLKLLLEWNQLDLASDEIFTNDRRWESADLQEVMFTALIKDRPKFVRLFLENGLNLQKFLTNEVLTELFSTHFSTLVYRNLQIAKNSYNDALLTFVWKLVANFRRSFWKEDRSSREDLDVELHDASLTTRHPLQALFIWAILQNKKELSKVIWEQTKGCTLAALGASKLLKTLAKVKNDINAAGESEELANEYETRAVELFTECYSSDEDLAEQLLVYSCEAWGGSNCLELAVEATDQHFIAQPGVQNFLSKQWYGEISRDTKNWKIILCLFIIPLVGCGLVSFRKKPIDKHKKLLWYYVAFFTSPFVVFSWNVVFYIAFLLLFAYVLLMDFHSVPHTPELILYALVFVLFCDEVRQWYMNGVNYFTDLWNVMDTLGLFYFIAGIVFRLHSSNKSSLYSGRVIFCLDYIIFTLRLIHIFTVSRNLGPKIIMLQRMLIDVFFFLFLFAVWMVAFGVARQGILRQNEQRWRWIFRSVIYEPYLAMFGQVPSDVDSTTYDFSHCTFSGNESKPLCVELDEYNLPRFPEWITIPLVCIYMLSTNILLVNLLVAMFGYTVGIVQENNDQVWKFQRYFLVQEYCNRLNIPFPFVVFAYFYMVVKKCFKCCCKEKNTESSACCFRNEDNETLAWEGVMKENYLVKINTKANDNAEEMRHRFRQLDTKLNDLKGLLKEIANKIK
T1 sequence (Q8R455 whole entry): as the sequence (Q8R455 whole entry, looked up) above
Transient receptor potential cation channel subfamily A member 1 (Rattus norvegicus), sequence (Q6RI86 whole entry): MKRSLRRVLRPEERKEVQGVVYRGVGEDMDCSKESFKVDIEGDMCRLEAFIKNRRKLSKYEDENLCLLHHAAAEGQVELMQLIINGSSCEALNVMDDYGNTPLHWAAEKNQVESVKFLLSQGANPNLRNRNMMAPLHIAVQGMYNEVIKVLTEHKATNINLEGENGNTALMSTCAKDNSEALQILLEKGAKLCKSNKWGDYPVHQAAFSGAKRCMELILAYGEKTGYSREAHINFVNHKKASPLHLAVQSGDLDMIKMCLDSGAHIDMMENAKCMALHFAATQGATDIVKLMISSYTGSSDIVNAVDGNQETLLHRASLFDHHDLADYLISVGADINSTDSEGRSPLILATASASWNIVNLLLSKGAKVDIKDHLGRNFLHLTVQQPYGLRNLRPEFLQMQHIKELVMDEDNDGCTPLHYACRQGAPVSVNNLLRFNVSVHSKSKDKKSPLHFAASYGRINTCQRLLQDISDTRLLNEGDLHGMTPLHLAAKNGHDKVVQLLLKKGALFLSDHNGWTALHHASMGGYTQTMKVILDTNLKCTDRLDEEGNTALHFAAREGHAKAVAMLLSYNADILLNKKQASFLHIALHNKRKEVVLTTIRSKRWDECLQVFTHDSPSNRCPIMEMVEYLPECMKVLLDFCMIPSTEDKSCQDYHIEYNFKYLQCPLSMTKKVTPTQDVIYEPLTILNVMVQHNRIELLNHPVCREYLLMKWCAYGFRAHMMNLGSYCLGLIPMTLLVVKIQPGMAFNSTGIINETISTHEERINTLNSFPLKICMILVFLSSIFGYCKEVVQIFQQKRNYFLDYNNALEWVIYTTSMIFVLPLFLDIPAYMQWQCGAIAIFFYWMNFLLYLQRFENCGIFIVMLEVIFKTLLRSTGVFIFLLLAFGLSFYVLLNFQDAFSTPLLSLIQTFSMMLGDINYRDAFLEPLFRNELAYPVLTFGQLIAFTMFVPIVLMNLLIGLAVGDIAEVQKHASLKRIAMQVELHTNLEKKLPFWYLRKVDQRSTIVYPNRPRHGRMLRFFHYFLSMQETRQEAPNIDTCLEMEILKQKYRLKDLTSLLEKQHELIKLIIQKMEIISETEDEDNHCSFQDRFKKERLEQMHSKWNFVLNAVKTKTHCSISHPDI
T2 sequence (Q6RI86 whole entry): as above
T3 sequence (O75762 whole entry): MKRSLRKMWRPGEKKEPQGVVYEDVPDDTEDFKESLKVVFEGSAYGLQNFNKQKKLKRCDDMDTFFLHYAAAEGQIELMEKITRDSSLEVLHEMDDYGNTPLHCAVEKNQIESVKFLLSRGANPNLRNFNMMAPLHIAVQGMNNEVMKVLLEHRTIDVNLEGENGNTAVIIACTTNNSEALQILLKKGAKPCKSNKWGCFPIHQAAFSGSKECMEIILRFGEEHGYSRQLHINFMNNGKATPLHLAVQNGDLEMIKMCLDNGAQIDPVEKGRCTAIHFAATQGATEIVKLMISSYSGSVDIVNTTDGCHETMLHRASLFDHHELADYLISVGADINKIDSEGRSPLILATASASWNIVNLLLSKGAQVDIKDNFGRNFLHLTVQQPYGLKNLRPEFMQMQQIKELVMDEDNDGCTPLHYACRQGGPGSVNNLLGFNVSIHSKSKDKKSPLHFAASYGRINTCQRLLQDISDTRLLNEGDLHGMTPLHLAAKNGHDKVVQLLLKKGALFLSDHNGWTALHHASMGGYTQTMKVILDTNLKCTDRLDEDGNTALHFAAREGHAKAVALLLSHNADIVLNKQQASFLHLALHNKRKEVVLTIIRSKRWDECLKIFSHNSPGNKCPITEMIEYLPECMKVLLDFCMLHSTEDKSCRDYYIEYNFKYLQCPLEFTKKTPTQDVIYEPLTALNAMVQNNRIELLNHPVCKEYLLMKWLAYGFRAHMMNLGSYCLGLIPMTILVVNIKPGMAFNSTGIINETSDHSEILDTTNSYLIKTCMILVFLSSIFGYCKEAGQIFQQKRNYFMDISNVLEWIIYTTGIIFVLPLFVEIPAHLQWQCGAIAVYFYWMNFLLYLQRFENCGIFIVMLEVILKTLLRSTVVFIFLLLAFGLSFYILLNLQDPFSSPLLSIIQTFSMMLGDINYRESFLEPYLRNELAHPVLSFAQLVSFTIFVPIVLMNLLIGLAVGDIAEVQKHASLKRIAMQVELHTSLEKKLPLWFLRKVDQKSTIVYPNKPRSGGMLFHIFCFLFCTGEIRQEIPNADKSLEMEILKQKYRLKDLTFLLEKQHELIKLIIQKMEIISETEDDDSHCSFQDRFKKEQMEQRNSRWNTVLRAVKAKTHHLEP

Row | IC50 [1] | IC50 [2] | IC50 [3] | Efficacy [4] | Efficacy [5] | EC50 [6] | EC50 [7] | EC50 [8] | SMILES | IC50 [9]
1 | 7.2 µM | 25.1 µM | 2.4 µM | < 10% | 126% | 4.3 µM |  |  | Cc1ccc(/C=C2\OC(=O)c3ccccc32)cc1 | 
2 | > 200 µM | > 200 µM | > 100 µM | < 10% | 10.2% | 32.2 µM |  |  | C=C1OC(=O)c2cc(F)ccc21 | 
3 | 1 µM | 1.9 µM | 0.8 µM | < 10% | 117% | 1.1 µM |  |  | Cc1cc(C)c2c(c1)/C(=C/c1ccccc1)OC2=O | 
4 |  |  |  |  |  |  | 44 µM |  | CCC/C=C1\OC(=O)C2=C1CCC=C2 [LIGUSTILIDE] | 
5 | 161 µM | > 200 µM | > 100 µM | < 10% | 24.6% | 21.7 µM |  |  | C/C=C1\OC(=O)c2ccc(OC)cc21 | 
6 | 3.4 µM | 11.3 µM | 2.2 µM | 12.9% | 65.1% | 1.3 µM |  | 1.8 µM | COc1ccc(/C=C2\OC(=O)c3ccccc32)cc1 | 
7 | 14.9 µM | 48.1 µM | 1.5 µM | < 10% | 112% | 2 µM |  |  | O=C1O/C(=C\c2ccc(Cl)cc2)c2ccccc21 | 
8 | 7.7 µM | 12.1 µM | 36.3 µM | < 10% | 43.7% | 15.8 µM |  |  | CC/C=C1\OC(=O)c2c(C)cc(C)cc21 | 

The remaining lines, values behind:

Row | SMILES | IC50 [1] | IC50 [2] | IC50 [3] | Efficacy [4] | Efficacy [5] | EC50 [6] | EC50 [7] | EC50 [8] | IC50 [9]
9 | CCC/C=C1\OC(=O)c2ccccc21 [Z-butylidenephthalide] | 141 µM | 153 µM | 44.5 µM |  |  |  |  |  | 
10 | C=C1OC(=O)c2c(C)cc(C)cc21 | 90.1 µM | 128 µM | 34 µM | < 10% | 85.1% | 17.2 µM |  |  | 
11 | CCC/C=C1\OC(=O)c2ccccc21 |  |  |  | < 10% | < 10% |  |  |  | 
12 | O=C1O/C(=C\c2ccccc2)c2ccccc21 | 8.3 µM | 10.2 µM | 2.9 µM | < 10% | 93.6% | 3 µM |  |  | 
13 | CCC/C=C1\OC(=O)c2ccccc21 (mixture of isomers) [Z-butylidenephthalide] |  |  |  |  |  |  |  |  | 23 µM
